Data set [1] deals with Trypanosoma cruzi. The experiment in a line: Antitrypanosomal activity against trypomastigote stage of Trypanosoma cruzi Y assessed as inhibition of cell viability after 24 hrs by MTT assay. The class given is functional, organism-based. The essentials: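 T. cruzi Y-strain trypomastigotes incubated with alkaloids for 24 h; viability by MTT. Benznidazole as standard drug control. IC50 from sigmoidal dose–response curves, mean and standard deviation of replicates from at least two independent assays, 95% CI.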

In data set [2] the test system is Leishmania infantum. Nature of the data set: Antileishmanial activity against intracellular amastigote stage of Leishmania infantum MHOM/BR/1972/LD infected in BALB/c mouse peritoneal macrophages assessed as reduction of parasite burden after 120 hrs by Giemsa staining assay. The class given is functional, organism-based. The essentials: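 Peritoneal macrophages from BALB/c mice (collected in RPMI-1640 with 10% FBS, 37 °C, 5% CO2) infected with L. infantum amastigotes from spleens of infected hamsters, at a 1:10 macrophage:amastigote ratio. Compound exposure for 120 h, then Giemsa staining; infected macrophages counted out of 500 cells. Miltefosine as standard drug control.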

The subject of a further data set is LLC-MK2. The experiment in a line: Cytotoxicity against rhesus monkey LLC-MK2 cells assessed as inhibition of cell viability after 48 hrs by MTT assay. The class given is cell-based. The following applies: Macaca mulatta, LLC-MK2, 48 h. The essentials:
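LLC-MK2 rhesus monkey kidney cells seeded at 4 × 10^4 per well, exposed to alkaloids at up to 200 μM for 48 h; viability by MTT. IC50 from sigmoidal dose–response fits with 95% CI, replicates from at least two independent assays.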
(In general: Tetrazolium assays rely on reduction of a dye to a coloured formazan, in cell work by metabolically active cells.)

Data set [3] has as its system Trypanosoma cruzi. Nature of the data set: Potency index, ratio of benznidazole IC50 to compound IC50 for trypomastigote stage of Trypanosoma cruzi Y. The format is functional.
In data set [4] the test system is Leishmania infantum. Nature of the data set: Antileishmanial activity against promastigote stage of Leishmania infantum MHOM/BR/1972/LD assessed as reduction of cell viability after 48 hrs by MTT assay. The format is functional, organism-based. The gist of the method: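 L. infantum promastigotes exposed to alkaloids dissolved in DMSO, diluted in M-199 medium, highest concentration 156 μM, with internal controls; viability read by MTT after 48 h incubation. IC50 from sigmoidal dose–response curves, mean and standard deviation of replicates from at least two independent assays, with 95% CI.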

The subject of another data set is A549. The experiment in a line: Cytotoxicity against human A549 cells. The format is functional, cell-based.
In the next data set the test system is HeLa. The experiment in a line: Cytotoxicity against human HeLa cells. The format is functional, cell-based.
The next data set deals with MCF7. The experiment in a line: Cytotoxicity against human MCF7 cells. The class given is functional, cell-based.
The nature of data set [5]: Cytotoxicity against human MCF10A cells. The format is cell-based. The following applies: mcf-10a.
Data set [6] has as its system Trypanosoma brucei brucei. The experiment in a line: Antitrypanosomal activity against Trypanosoma brucei brucei GUTat 3.1 after 72 hrs by Alamar blue assay. The class given is functional, organism-based. The conditions noted are these: GUTat 3.1, 72 h.
The nature of data set [7]: Selectivity index, ratio of IC50 for rhesus monkey LLC-MK2 cells to IC50 for trypomastigote stage of Trypanosoma cruzi Y. The class given is toxicity, cell-based. The following applies: read-out: Ratio IC50. The essentials: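 The ratio divides the LLC-MK2 IC50 by the T. cruzi trypomastigote IC50. LLC-MK2 cells were seeded at 4 × 10^4/well, given compound up to 200 μM for 48 h, and read by MTT. Y-strain trypomastigotes were exposed for 24 h, with MTT read-out. IC50s come from sigmoidal dose–response fits (95% CI), using replicates from at least two independent assays.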

The test system of data set [8] is Leishmania infantum. Nature of the data set: Leishmanicidal activity against promastigote stage of Leishmania infantum MHOM/BR/1972/LD assessed as reduction of mitochondrial membrane potential at 2 uM measured after 60 mins by MitoTracker Red CM-H2XROS dye-based fluorimetric microplate reader analysis relative to control. The class given is functional. The arrangement: scale not given: the % may be the effect or the level left. The gist of the method: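 L. infantum promastigotes at 2 × 10^6/well exposed to 2 μM compound for 60 min, then MitoTracker Red CM-H2XROS (500 nM) added; fluorescence at excitation 540 nm / emission 595 nm. Controls: DMSO, compound alone, untreated parasites, medium without cells.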

In data set [9] the test system is Leishmania infantum. Nature of the data set: Leishmanicidal activity against promastigote stage of Leishmania infantum MHOM/BR/1972/LD assessed as increase in reactive oxygen species production at 2 uM measured after 60 mins by H2DCf-DA probe-based fluorimetric microplate reader analysis relative to control. The class given is functional. The essentials:
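Promastigotes (2 × 10^6/well) given 2 μM compound for 60 min, then H2DCf-DA (5 μM) for 15 min; fluorescence at 485/520 nm. Oligomycin (20 μM) as positive control; data normalized with oligomycin-treated parasites as 100% and untreated as 0%.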

Data set [10] has as its system Leishmania infantum. The experiment in a line: Antileishmanial activity against promastigote stage of Leishmania infantum MHOM/BR/1972/LD assessed as increase in membrane permeability at 2 uM measured at 60 mins by SYTOX green staining-based fluorimetric microplate reader analysis.
In data set [11] the test system is Leishmania donovani. Nature of the data set: Antileishmanial activity against promastigote stage Leishmania donovani assessed as growth inhibition after 72 hrs by Alamar blue assay. The format is functional, organism-based.
Data set [12] concerns Leishmania donovani. The experiment in a line: Antileishmanial activity against Leishmania donovani. The format is functional, organism-based.

These results are taken from ChEMBL document CHEMBL3580607, “Anti-parasitic Guanidine and Pyrimidine Alkaloids from the Marine Sponge Monanchora arbuscula” (J Nat Prod, 2015).

Usually IC50 stands for the concentration that gives 50% inhibition.

≈ marks a conversion by molar mass, not a printed value. Calls of active or inactive are those of the source. The rule behind the calls is not given here.

For the molecule `CCCCCCCCCc1cc2n(c(=N)n1)CCC2`, the values for the IC50 with Trypanosoma cruzi [1], with LLC-MK2 and in the data set on Leishmania infantum [4] were 8 µM, 26 µM and 2 µM, respectively. In addition, the result in the data set on Leishmania infantum [2], in the data set on A549, in the data set on HeLa and with MCF7 was inactive. Besides, in the data set with Trypanosoma cruzi [3], the “Ratio IC50” value turned out to be 54. Further, in data set [5], the Activity entry is “Non-toxic”.

As for `CC/C=C/CCC[C@@H]1C[C@@H]2CC[C@@H]3C[C@@H](CCCCCCC)NC(=[N+]32)N1.O=C([O-])C(F)(F)F`, in data set [6], the IC50 turned out to be 0.24 µg/mL.

Turning to `CCCCC[C@@H]1C[C@H]2CC[C@H]3C[C@@H](CCCCC)NC(=[N+]23)N1.O=C([O-])C(F)(F)F`, in data set [6], 0.24 µg/mL corresponded to half-maximal inhibition (IC50).

Turning to `CCCCCCCC[C@@H]1C[C@@H]2CC[C@H]3[C@@H](C(=O)OC(C)CCCCCCC[C@@H]4C[C@@H]5CC[C@@H]6C[C@H](C)NC(=N4)N65)[C@@H](C)N=C(N1)N23` (stereo partly specified) [NORBATZELLADINE L], the IC50 in the data set with Trypanosoma cruzi [1] is 7 µM; with LLC-MK2, 85 µM; with Leishmania infantum [4] it was 2 µM. Also, the outcome with Leishmania infantum [2] was inactive. In the data set with Trypanosoma cruzi [3], the “Ratio IC50” value was 54. For the same molecule, the selectivity ratio in [7] was 12. The Activity is given as 30% in the data set with Leishmania infantum [8], 65% in the data set on Leishmania infantum [9] and 82% in the data set on Leishmania infantum [10].

As to `CCCCCCC[C@@H]1C[C@@H]2CCC3=C(C(=O)OCCCCCCC[C@@H]4C[C@@H]5CC[C@@H]6C[C@H](C)NC(=N4)N65)C(C)N=C(N1)N32` (stereo partly specified), the half-maximal inhibitory concentration (IC50) in the data set with Leishmania donovani [11] turned out to be 8.5 µg/mL (≈ 14.3 µM).

Take `CCCCCCCCC[C@@H]1C[C@@H]2CC[C@H]3[C@@H](C(=O)OCCCCNC(=N)N)[C@@H](C)N=C(N1)N23`: the IC50 in the data set with Trypanosoma cruzi [1] is 64 µM; in the data set with LLC-MK2 it was 130 µM; in the data set on Leishmania infantum [4] it was 2 µM. The result in the data set with Leishmania infantum [2] was inactive.

Take `CCCCCCCCCCCCCCCCOP(=O)([O-])OCC[N+](C)(C)C` [MILTEFOSINE]: the IC50 in the data set with LLC-MK2 was found to be 122 µM; in the data set with Leishmania infantum [4], 16 µM.

`O=C(Cn1ccnc1[N+](=O)[O-])NCc1ccccc1` [BENZNIDAZOLE]: the IC50 with Trypanosoma cruzi [1] came out at 441 µM; in the data set with LLC-MK2, 477 µM.

`CCCCCCC[C@@H]1C[C@@H]2CC[C@H]3[C@@H](C(=O)O[C@H](C)CCCCCCC[C@@H]4C[C@@H]5CC[C@@H]6C[C@H](C)N=C(N4)N65)[C@@H](C)N=C(N1)N23`: the IC50 amounted to 5 µM in the data set on Trypanosoma cruzi [1], 10 µM in the data set with LLC-MK2 and 4 µM in the data set with Leishmania infantum [4]. In addition, the outcome in the data set on Leishmania infantum [2] was inactive. Moreover, the “Ratio IC50” value in the data set with Trypanosoma cruzi [3] amounted to 54.

Turning to `CCC1C=CCC[C@@]2(C[C@@H]3CC[C@@H]4[C@H](C(=O)OCCCCCCCCCCCCCCCC(=O)N(CCCN)C[C@@H](O)CCN)[C@]5(CCC[C@@H](C)O5)NC(=N2)N34)O1` (stereo partly specified), the IC50 in the data set on Leishmania donovani [11] amounted to 6.8 µg/mL (≈ 8.49 µM).

In the case of `CCCCCCC[C@H]1C[C@H]2CCC3=C(C(=O)OCCCCNC(=N)N)C(CCCCC)N=C(N1)N32` (stereo partly specified), the IC50 with Leishmania donovani [11] stood at 5.5 µg/mL (≈ 11.3 µM).

As to `CCCCCCCCC[C@@H]1C[C@@H]2CC[C@H]3[C@@H](C(=O)OC(C)CCCCCCC[C@@H]4C[C@@H]5CC[C@@H]6C[C@H](C)NC(=N4)N65)[C@@H](C)N=C(N1)N23` (stereo partly specified) [BATZELLADINE L], the IC50 with Trypanosoma cruzi [1] was found to be 2 µM; in the data set with LLC-MK2, 22 µM; with Leishmania infantum [4], 2 µM; in the data set on Leishmania donovani [11], 1.9 µg/mL (≈ 2.91 µM). The outcome in the data set on Leishmania infantum [2] was inactive. The “Ratio IC50” value in the data set on Trypanosoma cruzi [3] is on record as 54. Besides, the selectivity ratio in [7] came out at 7. The Activity in the data set on Leishmania infantum [8] is recorded as 35%; in the data set on Leishmania infantum [10], 43%.

For `CCCC[C@H]1c2nc(=N)[nH]c3c2[C@H](CC3)C[C@@H]1C`, 17 µg/mL (≈ 69.3 µM) corresponded to half-maximal inhibition in the data set with Leishmania donovani [12] (IC50).
